ChEMBL document CHEMBL1921780, “Novel 3-nitro-1H-1,2,4-triazole-based aliphatic and aromatic amines as anti-chagasic agents” (J Med Chem, 2011)

Key:
[1] = test system: Trypanosoma brucei brucei; assay: Ratio of IC50 for blood-stream Trypanosoma brucei brucei expressing type 1 nitroreductase in the absence of tetracycline to IC50 for tetracycline-induced blood-stream Trypanosoma brucei brucei overexpressing type 1 nitroreductase; type: functional
How it was run: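 Each culture seeded at 1 × 10^3 per ml, given compound for 3 days at 37 °C, then Alamar blue added for 16 h. IC50 taken from cell density, and the ratio is uninduced over induced.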

[2] = Selectivity index, ratio of IC50 for rat L6 cells to IC50 for Trypanosoma brucei rhodesiense STIB 900; type: toxicity, cell-based; settings: L6 cells versus Trypanosoma brucei rhodesiense STIB 900, read-out: Ratio IC50
How it was run: (§1)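 Selectivity index is the L6 myoblast IC50 divided by the IC50 for each parasite. L. donovani was tested as axenic amastigotes. Both IC50s came from 96-well dose-response screens fitted by linear regression of sigmoidal curves.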

Trypanosoma cruzi [3] = assay: Antitrypanosomal activity against amastigotes of Trypanosoma cruzi Tulahuen C4 infected in rat L6 cells after 72 hrs by alamar blue assay; settings: Tulahuen C4, L6, 72 h
[4] = Selectivity index, ratio of IC50 for rat L6 cells to IC50 for Leishmania donovani MHOM-ET-67/L82; type: toxicity, cell-based; settings: L6 cells versus Leishmania donovani MHOM-ET-67/L82, read-out: Ratio IC50; how it was run: as §1
[5] = test system: Trypanosoma brucei brucei; assay: Antitrypanosomal activity against tetracycline-induced blood-stream Trypanosoma brucei brucei overexpressing type 1 nitroreductase after 3 days by alamar blue assay; type: functional, organism-based; settings: 72 h
How it was run: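 Bloodstream-form parasites carrying inducible TbNTR, with expression induced by tetracycline (1 μg/mL). Seeded at 1 × 10^3 per ml with a range of nitrotriazole or nifurtimox concentrations. Incubated 3 days at 37 °C, then Alamar blue added for 16 h. IC50 taken from cell density.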

[6] = test system: Trypanosoma brucei rhodesiense; assay: Antitrypanosomal activity against blood stream form of Trypanosoma brucei rhodesiense STIB 900 […] after 72 hrs by alamar blue assay; type: functional, organism-based; settings: STIB 900, 72 h
[7] = Selectivity index, ratio of IC50 for rat L6 cells to IC50 for Trypanosoma cruzi Tulahuen C4; type: toxicity, cell-based; settings: L6 cells versus Trypanosoma cruzi Tulahuen C4, read-out: Ratio IC50; how it was run: as §1
Trypanosoma cruzi [8] = assay: Ratio of benznidazole IC50 to compound IC50 for Trypanosoma cruzi Tulahuen C4 infected in rat L6 cells after 72 hrs by alamar blue assay; type: functional
[9] = test system: Trypanosoma brucei brucei; assay: Antitrypanosomal activity against blood-stream Trypanosoma brucei brucei after 3 days by alamar blue assay; type: functional, organism-based; settings: 72 h
How it was run: (§2)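 Bloodstream-form parasites seeded at 1 × 10^3 per ml in growth medium with a range of nitrotriazole or nifurtimox concentrations, no tetracycline. Incubated 3 days at 37 °C, then Alamar blue added for a further 16 h. IC50 taken from culture cell density.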

[10] = test system: Trypanosoma brucei brucei; assay: Antitrypanosomal activity against blood-stream Trypanosoma brucei brucei expressing type 1 nitroreductase after 3 days by alamar blue assay in absence of tetracycline; type: functional, organism-based; settings: 72 h; how it was run: as §2
[11] = Dissociation constant, pKa of the compound; type: physicochemical
L6 = assay: Cytotoxicity against rat L6 cells after 72 hrs by alamar blue assay; type: cell-based; settings: L6, 72 h
How it was run: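 Run in 96-well plates with a compound dose series. T. cruzi was tested as amastigotes inside infected L6 rat skeletal myoblasts. Uninfected L6 cells were used for cytotoxicity. IC50 was obtained by linear regression from sigmoidal dose–inhibition curves.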

Leishmania donovani = assay: Antileishmanial activity against Leishmania donovani MHOM-ET-67/L82 axenic amastigotes after 72 hrs by alamar blue assay; settings: MHOM-ET-67/L82, 72 h

SMILES: Cl.Cl.O=[N+]([O-])c1ncn(CCCN2CCN(c3ccc(C(F)(F)F)cc3)CC2)n1
- Ratio IC50 [1]: 13
- selectivity ratio [2]: 10
- IC50 (Trypanosoma cruzi [3]): 40 nM
- selectivity ratio [4]: 2
- IC50 [5]: 210 nM
- IC50 [6]: 5330 nM
- selectivity ratio [7]: 1320
- Ratio IC50 (Trypanosoma cruzi [8]): 33.8
- IC50 [9]: 2300 nM
- IC50 [10]: 2630 nM
- pKa [11]: 7.85
- IC50 (L6): 52800 nM
- IC50 (Leishmania donovani): 25900 nM

SMILES: Cl.O=[N+]([O-])c1ncn(CCCNc2c3ccccc3nc3ccccc23)n1
- selectivity ratio [2]: 34
- IC50 (Trypanosoma cruzi [3]): 140 nM
- selectivity ratio [4]: 1
- IC50 [6]: 611 nM
- selectivity ratio [7]: 147
- Ratio IC50 (Trypanosoma cruzi [8]): 9.6
- pKa [11]: 9.2
- IC50 (L6): 20500 nM
- IC50 (Leishmania donovani): 35400 nM

SMILES: Cl.O=[N+]([O-])c1ncn(CCCCNc2ccnc3cc(C(F)(F)F)ccc23)n1
- selectivity ratio [2]: 973
- IC50 (Trypanosoma cruzi [3]): 305 nM
- selectivity ratio [4]: 1
- IC50 [6]: 117 nM
- selectivity ratio [7]: 373
- Ratio IC50 (Trypanosoma cruzi [8]): 4.4
- pKa [11]: 7.53
- IC50 (L6): 114000 nM
- IC50 (Leishmania donovani): 137000 nM

SMILES: Cl.O=[N+]([O-])c1ncn(CCCN(Cc2ccc3cc(Br)ccc3n2)Cc2ccc3cc(Br)ccc3n2)n1
- selectivity ratio [2]: 99
- IC50 (Trypanosoma cruzi [3]): 320 nM
- selectivity ratio [4]: 5
- IC50 [6]: 463 nM
- selectivity ratio [7]: 144
- Ratio IC50 (Trypanosoma cruzi [8]): 4.2
- pKa [11]: 6.87
- IC50 (L6): 46000 nM
- IC50 (Leishmania donovani): 9330 nM

SMILES: Cl.O=[N+]([O-])c1ncn(CCCNCc2ccc(C(F)(F)F)cc2)n1
- selectivity ratio [2]: 34
- IC50 (Trypanosoma cruzi [3]): 320 nM
- selectivity ratio [4]: 1
- IC50 [6]: 3610 nM
- selectivity ratio [7]: 383
- Ratio IC50 (Trypanosoma cruzi [8]): 4.2
- pKa [11]: 9.65
- IC50 (L6): 122000 nM
- IC50 (Leishmania donovani): 159000 nM

SMILES: CC1CS(=O)(=O)CCN1/N=C/c1ccc([N+](=O)[O-])o1 (stereo unspecified) [NIFURTIMOX]
- Ratio IC50 [1]: 13
- IC50 [5]: 130 nM
- IC50 [10]: 1710 nM

SMILES: COc1ccc2nc3cc(Cl)ccc3c(NCCCCn3cnc([N+](=O)[O-])n3)c2c1
- selectivity ratio [2]: 74
- IC50 (Trypanosoma cruzi [3]): 151 nM
- selectivity ratio [4]: 1
- IC50 [6]: 134 nM
- selectivity ratio [7]: 66
- pKa [11]: 8.84
- IC50 (L6): 9940 nM
- IC50 (Leishmania donovani): 10200 nM

SMILES: Cl.O=[N+]([O-])c1nccn1CCCNc1nc(-c2ccccc2)nc2ccccc12
- Ratio IC50 [1]: 8
- selectivity ratio [2]: 22
- IC50 (Trypanosoma cruzi [3]): 1970 nM
- selectivity ratio [4]: 9
- IC50 [5]: 950 nM
- IC50 [6]: 3920 nM
- selectivity ratio [7]: 45
- Ratio IC50 (Trypanosoma cruzi [8]): 0.7
- IC50 [9]: 7470 nM
- IC50 [10]: 7580 nM
- pKa [11]: 5.06
- IC50 (L6): 87800 nM
- IC50 (Leishmania donovani): 10100 nM

SMILES: Cl.Cl.O=[N+]([O-])c1ncn(CCCCN2CCN(Cc3ccc(C(F)(F)F)cc3)CC2)n1
- selectivity ratio [2]: 99
- IC50 (Trypanosoma cruzi [3]): 412 nM
- selectivity ratio [4]: 3
- IC50 [6]: 1200 nM
- selectivity ratio [7]: 287
- Ratio IC50 (Trypanosoma cruzi [8]): 3.3
- IC50 [9]: > 10000 nM
- pKa [11]: 8.52
- IC50 (L6): 118000 nM
- IC50 (Leishmania donovani): 44400 nM

SMILES: Cl.O=[N+]([O-])c1ncn(CCCCNc2ccnc3cccnc23)n1
- selectivity ratio [2]: 220
- IC50 (Trypanosoma cruzi [3]): 460 nM
- IC50 [6]: 435 nM
- selectivity ratio [7]: 208
- Ratio IC50 (Trypanosoma cruzi [8]): 2.9
- pKa [11]: 6.81
- IC50 (L6): 95800 nM
- IC50 (Leishmania donovani): > 276000 nM

SMILES: Cl.O=[N+]([O-])c1ncn(CCCCNc2nc(-c3ccccc3)nc3ccccc23)n1
- selectivity ratio [2]: 137
- IC50 (Trypanosoma cruzi [3]): 1740 nM
- selectivity ratio [4]: 9
- IC50 [6]: 562 nM
- selectivity ratio [7]: 44
- Ratio IC50 (Trypanosoma cruzi [8]): 0.8
- pKa [11]: 5.06
- IC50 (L6): 77000 nM
- IC50 (Leishmania donovani): 8690 nM

SMILES: Cl.O=[N+]([O-])c1ncn(CCCCNc2ccnc3cc(Cl)ccc23)n1
- Ratio IC50 [1]: 4
- selectivity ratio [2]: 708
- IC50 (Trypanosoma cruzi [3]): 140 nM
- selectivity ratio [4]: 2
- IC50 [5]: 100 nM
- IC50 [6]: 193 nM
- selectivity ratio [7]: 976
- Ratio IC50 (Trypanosoma cruzi [8]): 9.6
- IC50 [9]: 170 nM
- IC50 [10]: 440 nM
- pKa [11]: 7.31
- IC50 (L6): 137000 nM
- IC50 (Leishmania donovani): 64500 nM

SMILES: Cl.O=[N+]([O-])c1ncn(CCCNCc2ccc3ccc(Cl)cc3n2)n1
- selectivity ratio [2]: 136
- IC50 (Trypanosoma cruzi [3]): 311 nM
- selectivity ratio [4]: 2
- IC50 [6]: 1050 nM
- selectivity ratio [7]: 460
- Ratio IC50 (Trypanosoma cruzi [8]): 4.3
- pKa [11]: 8.76
- IC50 (L6): 143000 nM
- IC50 (Leishmania donovani): 63800 nM

SMILES: Cl.O=[N+]([O-])c1ncn(CCCN(Cc2ccc(C(F)(F)F)cc2)Cc2ccc(C(F)(F)F)cc2)n1
- Ratio IC50 [1]: 2
- selectivity ratio [2]: 339
- IC50 (Trypanosoma cruzi [3]): 145 nM
- selectivity ratio [4]: 264
- IC50 [5]: 100 nM
- IC50 [6]: 271 nM
- selectivity ratio [7]: 634
- Ratio IC50 (Trypanosoma cruzi [8]): 9.3
- IC50 [9]: 210 nM
- IC50 [10]: 200 nM
- pKa [11]: 8.79
- IC50 (L6): 91900 nM
- IC50 (Leishmania donovani): 348 nM

SMILES: Cl.O=[N+]([O-])c1ncn(CCCNc2ccnc3cccnc23)n1
- selectivity ratio [2]: 60
- IC50 (Trypanosoma cruzi [3]): 1030 nM
- selectivity ratio [4]: 1
- IC50 [6]: 2220 nM
- selectivity ratio [7]: 129
- Ratio IC50 (Trypanosoma cruzi [8]): 1.3
- IC50 [9]: > 10000 nM
- pKa [11]: 6.81
- IC50 (L6): 133000 nM
- IC50 (Leishmania donovani): 182000 nM

SMILES: Cl.O=[N+]([O-])c1ncn(CCCN(Cc2ccc3ccc(Cl)cc3n2)Cc2ccc3ccc(Cl)cc3n2)n1
- selectivity ratio [2]: 78
- IC50 (Trypanosoma cruzi [3]): 358 nM
- selectivity ratio [4]: 7
- IC50 [6]: 917 nM
- selectivity ratio [7]: 200
- Ratio IC50 (Trypanosoma cruzi [8]): 3.8
- pKa [11]: 6.87
- IC50 (L6): 71600 nM
- IC50 (Leishmania donovani): 9580 nM

SMILES: O=[N+]([O-])c1nccn1CCCN(Cc1ccc2cc(Br)ccc2n1)Cc1ccc2cc(Br)ccc2n1
- selectivity ratio [2]: 7
- IC50 (Trypanosoma cruzi [3]): 4670 nM
- selectivity ratio [4]: 5
- IC50 [6]: 14200 nM
- selectivity ratio [7]: 20
- IC50 (L6): 93600 nM
- IC50 (Leishmania donovani): 18700 nM

SMILES: Cl.Cl.O=[N+]([O-])c1ncn(CCCN2CCN(Cc3ccc(C(F)(F)F)cc3)CC2)n1
- selectivity ratio [2]: > 140
- IC50 (Trypanosoma cruzi [3]): 340 nM
- selectivity ratio [4]: > 3
- IC50 [6]: 1380 nM
- selectivity ratio [7]: > 562
- Ratio IC50 (Trypanosoma cruzi [8]): 4
- IC50 [9]: > 10000 nM
- pKa [11]: 8.33
- IC50 (L6): > 191000 nM
- IC50 (Leishmania donovani): 58200 nM
